Bioassay records (PubChem)
C2C12 statin: suppressors of statin myotoxicity in C2C12 myotubes, primary screen, cell-based, single point, plate reader; rescue of ATP level, % at 7.49 µM; C2C12 myotubes + simvastatin, ATP luminescence, 48 h; scaled: DMSO 0, geranylgeraniol control 100; 330,000 tested, 0.78% active; AID 602340, 2012;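 active means mean ATP rescue above about 67%, or every replicate alone reaching that limit, limit read from the data, passing the limit was not always enough; inconclusive means no clear call, values can overlap the other calls; inactive means mean under the limit and some replicate under it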;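 further: myotubes were challenged with 10 µM simvastatin during compound exposure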
PGC1a acetyl inh: inhibitors of PGC1a acetylation signal, primary screen, cell-based, U2OS, AlphaScreen, inhibitor mode; AlphaScreen anti-acetyl-lysine; with virally co-expressed GCN5 acetyltransferase; inhibition, % at 15.6 µM; 350,000 tested, 0.17% active; AID 651687, 2012;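 active means every replicate shows inhibition of at least 40%; inconclusive means mean inhibition at least 40% but some replicate below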
SIRT5 inh: SIRT5 desuccinylase inhibitors, primary screen, biochemical, fluorescence imaging, single point, set 5; NAD-dependent protein deacylase sirtuin-5, mitochondrial (Homo sapiens), Q9NXA8; Purified SirT5, succinyl-peptide AMC, trypsin-coupled fluorescence; inhibition, % at 15 µM; 330,000 tested, 1.1% active; AID 652115, 2013; in the data active means inhibition above about 15%; inconclusive means no clear call, values can overlap the other calls
Target sequence (Q9NXA8 whole entry, looked up): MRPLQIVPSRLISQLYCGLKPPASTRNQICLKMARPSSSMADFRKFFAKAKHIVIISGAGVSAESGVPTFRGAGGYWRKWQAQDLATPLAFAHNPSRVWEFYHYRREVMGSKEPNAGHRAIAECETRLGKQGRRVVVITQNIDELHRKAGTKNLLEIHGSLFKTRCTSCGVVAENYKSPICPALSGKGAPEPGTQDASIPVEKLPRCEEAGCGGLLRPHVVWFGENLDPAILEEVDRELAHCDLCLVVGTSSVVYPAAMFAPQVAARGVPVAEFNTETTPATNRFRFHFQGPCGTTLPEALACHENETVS
S100A4 inh HTS: inhibitors of S100A4-myosin IIA peptide binding, primary screen, biochemical, fluorescence polarization, TAMRA-MyoIIA peptide; Protein S100-A4 (Homo sapiens), P26447; inhibition, % at 10.7 µM; 360,000 tested, 0.14% active; AID 652163, 2013;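 active means mean inhibition of at least 70% across replicates, with every replicate also reaching that level; inconclusive means mean inhibition reaches 70% but some replicates fall short; inactive means mean inhibition below 70%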
Target sequence (P26447 whole entry, looked up): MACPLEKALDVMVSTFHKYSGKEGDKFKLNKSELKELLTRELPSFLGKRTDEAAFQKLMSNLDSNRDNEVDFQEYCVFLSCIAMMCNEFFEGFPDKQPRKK
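Test system: S100A4 monomer protein. Medium: HEPES buffer with Ca2+, pH 7.2. Reagent: fluorescent myosin IIA peptide, 5 nM. Compound dosing: single-point compound testing. Timing: 5 min between mix addition and reading. Benchmarks: DMSO neutral and TFP positive wells.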
DENV2 CPE rescue: inhibitors of DENV2 cytopathic effect, primary screen, cell-based, plate reader, single concentration; DENV2-infected cells, cytopathic effect rescue; AID 651640, 2012; CPE inhibition, % at 9.99 µM; 350,000 tested, 1.7% active; in the data active means CPE inhibition above about 20%, passing the limit was not always enough; inconclusive means no clear call, values can overlap the other calls; tested in BHK-21 cells
A number is an active result; n = inactive; u = inconclusive; x = not tested or not shown. Most compounds without a hit are left out; they make up all but 2.9% or so of the library.

SMILES	C2C12 statin	PGC1a acetyl inh	SIRT5 inh	S100A4 inh HTS	DENV2 CPE rescue
COc1cc(Cl)c(CN2CCCC(CO)(Cc3ccccc3F)C2)cc1OC (centres undefined)	n	n	101	n	n
C[C@@H]1CN([C@H](C)CO)C(=O)c2cc(NS(C)(=O)=O)ccc2O[C@@H](C)CCCCO[C@H]1CN(C)S(=O)(=O)c1ccc(F)cc1	n	n	n	n	26.6
CN(C)C(=O)c1cccc(-c2ccc([C@@H]3[C@H](CO)N4C(=O)CN(C(=O)C5CC5)C[C@@H]34)cc2)c1	x	n	19.1	n	n
C[C@H](CO)N1C[C@H](C)[C@@H](CN(C)C(=O)Nc2cccc3ccccc23)Oc2ccc(NS(=O)(=O)c3cccs3)cc2C1=O	n	x	n	n	n
C/C=C/c1ccc([C@@H]2[C@@H](CN(C)C(=O)CC)N(C(=O)NC(C)C)[C@H]2CO)cc1	n	n	n	n	n
COc1ccc(CN(C)C[C@@H]2OCCCC[C@@H](C)Oc3ccc(NS(=O)(=O)c4cn(C)cn4)cc3C(=O)N([C@H](C)CO)C[C@@H]2C)cc1	x	n	n	n	61
C[C@@H]1CN([C@@H](C)CO)C(=O)c2cc(NS(=O)(=O)c3ccc(F)cc3)ccc2O[C@H]1CN(C)C(=O)NC1CCCCC1	n	n	n	n	34.6
O=C(OCC(=O)N1CCN(C(=O)c2ccco2)CC1)c1ccccc1OCc1ccc(Cl)cc1	133	n	x	x	x
CCC(=O)N1CC(=O)N2[C@@H](CO)[C@@H](c3ccc(C#CCc4ccccc4)cc3)[C@@H]2C1	x	n	n	n	n
COc1cccc(/C=C(\C#N)c2nc3ccccc3[nH]2)c1OCC(=O)O	n	x	102	n	n
COc1ccc(S(=O)(=O)Nc2ccc3c(c2)C(=O)N([C@@H](C)CO)C[C@H](C)[C@@H](CN(C)Cc2ccc(Oc4ccccc4)cc2)O3)cc1	n	n	25	n	n
COc1ccc(CNC(=O)C(c2ccco2)N(C(=O)Cc2cccs2)c2cccnc2)cc1 (centres undefined)	x	n	34.7	n	n
CCCNC(=O)N1C[C@H](O)COC[C@@H]2O[C@@H](CC(=O)NCc3ccncn3)CC[C@H]21	n	n	n	n	n
CCCNC(=O)N(C)C[C@@H]1Oc2cc(C#C[C@@H](C)O)ccc2S(=O)(=O)N([C@@H](C)CO)C[C@@H]1C	n	n	n	n	n
CCN(C[C@H]1[C@@H](c2ccc(-c3ccccc3F)cc2)[C@@H](CO)N1C(C)=O)C(C)=O	x	x	22.1	n	n
Cc1noc(C)c1S(=O)(=O)Nc1ccc2c(c1)CC(=O)N([C@@H](C)CO)C[C@H](C)[C@H](CN(C)C(=O)NC1CCCCC1)O2	n	n	n	n	n
COc1ccc(S(=O)(=O)N(C)C[C@H]2OCCCC[C@@H](C)Oc3ccc(NS(=O)(=O)c4ccc(Cl)cc4)cc3C(=O)N([C@H](C)CO)C[C@H]2C)cc1	x	n	22.7	n	n
C[C@H]1CN([C@@H](C)CO)C(=O)c2cccc(NS(=O)(=O)c3ccc(F)cc3)c2O[C@H]1CN(C)Cc1ccc(C(F)(F)F)cc1	n	u	x	x	x
O=C(C[C@@H]1CC[C@@H](NC(=O)Cc2ccccn2)[C@@H](CO)O1)NCCCN1CCOCC1	n	n	15	n	n
CC(C)CC#Cc1ccc2c(c1)O[C@@H](CN(C)Cc1ccccc1)[C@H](C)CN([C@@H](C)CO)S2(=O)=O	x	n	x	x	x
O=C(C[C@@H]1CC[C@@H]2[C@H](COC[C@@H](O)CN2Cc2cccc(Cl)c2)O1)N1CCCCC1	n	n	n	n	n
C[C@@H]1CCCCO[C@H](CN(C)Cc2ccccc2)[C@H](C)CN([C@@H](C)CO)C(=O)c2cc(NC(=O)c3ccccc3)ccc2O1	x	n	x	x	27
COc1ccc(S(=O)(=O)Nc2ccc3c(c2)C(=O)N([C@H](C)CO)C[C@@H](C)[C@H](CN(C)Cc2ccc(C(F)(F)F)cc2)OCCCC[C@H](C)O3)cc1	x	n	15	n	x
COc1ccc(S(=O)(=O)Nc2ccc3c(c2)C(=O)N([C@@H](C)CO)C[C@H](C)[C@@H](CN(C)Cc2ccc(C(=O)O)cc2)OCCCC[C@H](C)O3)cc1	x	n	n	n	54
C[C@@H]1CN([C@H](C)CO)C(=O)c2cc(NS(=O)(=O)c3ccc(F)cc3)ccc2O[C@@H](C)CCCCO[C@@H]1CN(C)CC1CCCCC1	n	n	19.2	n	n
SMILES	C2C12 statin	PGC1a acetyl inh	SIRT5 inh	S100A4 inh HTS	DENV2 CPE rescue
COc1cc(Cl)c(C)cc1NC(=O)COC(=O)c1cnc(C)cn1	95	n	x	x	x
O=C(NCC(F)(F)F)[C@@H]1[C@@H](CO)[C@@H]2Cn3c(cccc3=O)[C@@H]2N1C(=O)C1CC1	n	x	n	n	n
CCN(CC)C(=O)[C@H]1C[C@H](CC(=O)NCCc2ccccn2)C(=O)N2CCc3c([nH]c4cc(-c5ccco5)ccc34)[C@]12C	n	x	n	n	n
COc1cc(C)c(S(=O)(=O)N2CCCC2)cc1C(C)C	n	n	n	n	n
Cc1noc(C)c1NC(=O)N(C)C[C@H]1OCCCC[C@@H](C)Oc2ccc(NS(=O)(=O)c3cccs3)cc2C(=O)N([C@H](C)CO)C[C@@H]1C	x	n	n	n	n
C[C@H](NC(=O)[C@@H]1[C@@H](CO)[C@@H]2Cn3c(cccc3=O)[C@@H]2N1Cc1cccnc1)c1ccccc1	n	x	n	n	41
CCC(=O)N1CC[C@H]2[C@H](CO)Nc3ccc(C#Cc4ccc(OC)cc4)cc3[C@H]21	x	n	n	n	56
CC(C)(C)OC(=O)NCc1ccc(CNC(=O)c2[nH]cnc2C(=O)NC2CCN(C(=O)OC(C)(C)C)CC2)cc1	n	n	x	x	x
COC(=O)c1c(NC(=O)C2CCCCC2)sc2c1CCN(C(C)C)C2	n	n	n	n	n
O=c1[nH]c2ccc(NC(=S)Nc3ccc(Cl)cc3Cl)cc2[nH]1	139	n	x	x	x
Oc1[nH]c2ccccc2c1C=Nc1ccc2c(c1)OCO2	118.1	n	x	x	x
CO[C@@H]1CN(C)C(=O)c2cc(NC(=O)C3CC3)ccc2OC[C@H](C)NC[C@H]1C	n	n	n	n	n
CN(C)C(=O)Nc1ccccc1CC[N+](=O)[O-]	n	n	n	n	x
COc1ccc(S(=O)(=O)N[C@H]2C=C[C@@H](CC(=O)N3CCc4ccccc4C3)O[C@H]2CO)cc1	n	n	n	n	n
O=C(Nc1ccccc1)N1C[C@H]2[C@@H](c3ccccc31)[C@@H](CO)N2CC1CCCC1	n	n	n	n	n
COc1ccc(S(=O)(=O)N[C@@H]2C=C[C@H](CC(=O)N3CCN(c4ccccc4)CC3)O[C@@H]2CO)cc1	n	n	n	n	n
CC(C)NC(=O)Nc1ccc2c(c1)CC(=O)N([C@H](C)CO)C[C@H](C)[C@@H](CN(C)Cc1ccc(C(=O)Nc3ccccc3N)cc1)O2	n	n	n	n	n
COc1ccc(NC(=O)Nc2ccc3c(c2)CC(=O)N([C@H](C)CO)C[C@@H](C)[C@H](CN(C)C(=O)Nc2ccc(C(F)(F)F)cc2)O3)cc1	n	n	x	x	n
c1ccc(CN2C3=NCCCN3c3ccccc32)cc1	79	n	x	x	x
C[C@@H]1CN([C@@H](C)CO)C(=O)c2cccc(NC(=O)CCCCCC(=O)Nc3ccccc3N)c2O[C@@H]1CN(C)Cc1ccc2c(c1)OCO2	x	n	n	n	50
CC=Cc1ccc2n(c1=O)C[C@H]1[C@H](CO)[C@@H](C(=O)NCC3CC3)[C@@H]2N1Cc1cccnc1 (mixture of isomers)	n	x	n	122	n
Cc1cccc(OCC(=O)Nc2ccc(N3CCN(C(=O)c4ccccc4)CC3)cc2)c1C	n	x	n	n	43
